This passage reports Drug uptake results from ChEMBL document CHEMBL1156500, “Characterization of the metabolic activation of hepatitis C virus nucleoside inhibitor beta-D-2'-Deoxy-2'-fluoro-2'-C-methylcytidine (PSI-6130) and identification of a novel active 5'-triphosphate species” (J Biol Chem, 2007).

What all share (assay type): ADME, cell-based
Settings in all cases: hepatocytes

The test system of data set [1] is Hepatocyte. In words: Drug uptake in human hepatocyte at 2 uM after 1 hr assessed per 10^6 cells. The procedure, abridged:
(§1)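 Primary human hepatocytes from 4 donors were plated at 1.5 million cells/well on collagen and recovered for ≥18 h. They were dosed with 3H-labelled drug at 2 μM (10 μCi/ml) for 1–72 h, in duplicate, at 37°C. Cold 60% methanol extracts were run on SAX ion-exchange HPLC with radiometric detection and compared with reference standards. Results are pmol/10^6 cells, mean ± S.D.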

Data set [2] deals with Hepatocyte. Kind of data set: Drug uptake in human hepatocyte at 2 uM after 6 hrs assessed per 10^6 cells. The procedure, abridged: as §1
Data set [3] relates to Hepatocyte. Kind of data set: Drug uptake in human hepatocyte at 2 uM after 16 hrs assessed per 10^6 cells. In outline:
as §1

Data set [4] has as its system Hepatocyte. In words: Drug uptake in human hepatocyte at 2 uM after 72 hrs assessed per 10^6 cells. In outline:
as §1

In data set [5] the test system is Hepatocyte. In words: Drug uptake in human hepatocyte at 2 uM after 6 hrs assessed as 4-amino-1-((2R,3R,4R,5R)-3-fluoro-4-hydroxy-5-(hydroxymethyl)-3-methyl-tetrahydrofuran-2-yl)pyrimitrin-2(1H)-one tri phosphate level per 10^6 cells. The procedure, abridged: as §1
Data set [6] relates to Hepatocyte. Kind of data set: Drug uptake in human hepatocyte at 2 uM after 24 hrs assessed as 4-amino-1-((2R,3R,4R,5R)-3-fluoro-4-hydroxy-5-(hydroxymethyl)-3-methyl-tetrahydrofuran-2-yl)[…]-2(1H)-one tri phosphate level per 10^6 cells. In outline:
as §1

Data set [7] relates to Hepatocyte. In words: Drug uptake in human hepatocyte at 250 uM after 24 hrs assessed as 1-((2R,3R,4R,5R)-3-fluoro-4-hydroxy-5-(hydroxymethyl)-3-methyl-tetrahydrofuran-2-yl)pyrimidine-2,4(1H,3H)-dione di phosphate level per 10^6 cells. In outline:
(§2)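 Primary human hepatocytes from 3 donors were plated on collagen and recovered for ≥18 h. They were exposed for 24 h, in duplicate, to 0–250 μM drug: 3H-labelled material diluted with unlabelled compound. Total intracellular radioactivity and individual phosphates were measured in methanol extracts by SAX HPLC with radiometric detection. Results are pmol/10^6 cells, mean ± S.D.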

Data set [8] has as its system Hepatocyte. Kind of data set: Drug uptake in human hepatocyte at 10 uM after 24 hrs assessed as 4-amino-1-((2R,3R,4R,5R)-3-fluoro-4-hydroxy-5-(hydroxymethyl)-3-methyl-tetrahydrofuran-2-yl)pyrimidin-2(1H)-one tri phosphate level per 10^6 cells. In outline:
as §2

Data set [9] has as its system Hepatocyte. In words: Drug uptake in human hepatocyte at 25 uM after 24 hrs assessed as 4-amino-1-((2R,3R,4R,5R)-3-fluoro-4-hydroxy-5-(hydroxymethyl)-3-methyl-tetrahydrofuran-2-yl)pyrimidin-2(1H)-one tri phosphate level per 10^6 cells. In outline:
as §2

For data set [10], the system named is Hepatocyte. In words: Drug uptake in human hepatocyte at 250 uM after 24 hrs assessed as 4-amino-1-((2R,3R,4R,5R)-3-fluoro-4-hydroxy-5-(hydroxymethyl)-3-methyl-tetrahydrofuran-2-yl)pyrimidin-2(1H)-one tri phosphate level per 10^6 cells. In outline: as §2
Data set [11] has as its system Hepatocyte. In words: Drug uptake in human hepatocyte at 2 uM after 24 hrs assessed as 1-((2R,3R,4R,5R)-3-fluoro-4-hydroxy-5-(hydroxymethyl)-3-methyl-tetrahydrofuran-2-yl)pyrimidine-2,4(1H,3H)-dione tri phosphate level per 10^6 cells. In outline:
as §2

For data set [12], the system named is Hepatocyte. Kind of data set: Drug uptake in human hepatocyte at 10 uM after 24 hrs assessed as 1-((2R,3R,4R,5R)-3-fluoro-4-hydroxy-5-(hydroxymethyl)-3-methyl-tetrahydrofuran-2-yl)pyrimidine-2,4(1H,3H)-dione tri phosphate level per 10^6 cells. The procedure, abridged: as §2
The subject of data set [13] is Hepatocyte. In words: Drug uptake in human hepatocyte at 25 uM after 24 hrs assessed as 1-((2R,3R,4R,5R)-3-fluoro-4-hydroxy-5-(hydroxymethyl)-3-methyl-tetrahydrofuran-2-yl)pyrimidine-2,4(1H,3H)-dione tri phosphate level per 10^6 cells. The procedure, abridged:
as §2

Data set [14] concerns Hepatocyte. Kind of data set: Drug uptake in human hepatocyte at 50 uM after 24 hrs assessed as 1-((2R,3R,4R,5R)-3-fluoro-4-hydroxy-5-(hydroxymethyl)-3-methyl-tetrahydrofuran-2-yl)pyrimidine-2,4(1H,3H)-dione tri phosphate level per 10^6 cells. The procedure, abridged:
as §2

For data set [15], the system named is Hepatocyte. Kind of data set: Drug uptake in human hepatocyte at 250 uM after 24 hrs assessed as 1-((2R,3R,4R,5R)-3-fluoro-4-hydroxy-5-(hydroxymethyl)-3-methyl-tetrahydrofuran-2-yl)pyrimidine-2,4(1H,3H)-dione tri phosphate level per 10^6 cells. In outline: as §2
In data set [16] the test system is Hepatocyte. Kind of data set: Drug uptake in human hepatocyte at 2 uM after 16 hrs assessed as 1-((2R,3R,4R,5R)-3-fluoro-4-hydroxy-5-(hydroxymethyl)-3-methyl-tetrahydrofuran-2-yl)pyrimitrine-2,4(1H,3H)-trione tri phosphate level per 10^6 cells. In outline: as §1
Data set [17] has as its system Hepatocyte. Kind of data set: Drug uptake in human hepatocyte at 2 uM after 72 hrs assessed as 1-((2R,3R,4R,5R)-3-fluoro-4-hydroxy-5-(hydroxymethyl)-3-methyl-tetrahydrofuran-2-yl)[…] tri phosphate level per 10^6 cells. The procedure, abridged: as §1
Data set [18] deals with Hepatocyte. Kind of data set: Drug uptake in human hepatocyte at 2 uM after 24 hrs assessed per 10^6 cells.
Data set [19] deals with Hepatocyte. In words: Drug uptake in human hepatocyte at 50 uM after 24 hrs assessed per 10^6 cells. The procedure, abridged:
as §2

In data set [20] the test system is Hepatocyte. In words: Drug uptake in human hepatocyte at 100 uM after 24 hrs assessed as 4-amino-1-((2R,3R,4R,5R)-3-fluoro-4-hydroxy-5-(hydroxymethyl)-3-methyl-tetrahydrofuran-2-yl)pyrimidin-2(1H)-one di phosphate level per 10^6 cells. The procedure, abridged:
as §2

For `C[C@@]1(F)[C@H](O)[C@@H](CO)O[C@H]1n1ccc(N)nc1=O`, the Drug uptake stood at 30.4 pmol in the data set with Hepatocyte [1]; 32.9 pmol with Hepatocyte [2]; 34.4 pmol in the data set with Hepatocyte [3]; 34.6 pmol in the data set on Hepatocyte [4]; 0.6 pmol with Hepatocyte [5]; 1.1 pmol in the data set with Hepatocyte [6]. Besides, the Drug uptake in the data set with Hepatocyte [7] was determined as 40.9 pmol; in the data set with Hepatocyte [8], 5.6 pmol; in the data set with Hepatocyte [9], 11.3 pmol; with Hepatocyte [10] it was 40.4 pmol; with Hepatocyte [11], 2.4 pmol; in the data set with Hepatocyte [12], 9.6 pmol. In addition, the Drug uptake in the data set on Hepatocyte [13] came to 21.7 pmol; in the data set on Hepatocyte [14], 34.9 pmol; with Hepatocyte [15] it was 84 pmol; in the data set on Hepatocyte [16], 0.6 pmol; with Hepatocyte [17], 2 pmol; in the data set with Hepatocyte [18] it was 34.5 pmol. Also, the Drug uptake is reported as 847.9 pmol with Hepatocyte [19] and 13.4 pmol in the data set with Hepatocyte [20].
